Our source for the Activity and viability values is ChEMBL document CHEMBL4431316, “New 6-Aminoquinoxaline Derivatives with Neuroprotective Effect on Dopaminergic Neurons in Cellular and Animal Parkinson Disease Models” (J Med Chem, 2016).

Activity calls are given as the source filed them. The calls are words filed in the database; no cut-off is given here.

Test [1] is filed under the species Rattus norvegicus. In words: (§1) Neuroprotective activity in Sprague-Dawley rat DA neuron death PD model assessed as survival of Th immunopositive cells at 50 uM after 10 days by immunofluorescence assay. The class given is functional. A digest of the protocol:
(§2)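 Midbrain cultures in which DA neurons die spontaneously and selectively through a mechanism involving immature astrocytes and calcium dyshomeostasis. Compounds were present for 10 days in vitro, screened at 50 µM (100 µM for one analog) and retested at 10 µM. dbcAMP 1 mM served as reference. Surviving TH+ neurons were counted and expressed as % of corresponding untreated control cultures.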

Test [2] relates to Astrocyte. In words: Neuroprotective activity in Sprague-Dawley rat astrocytes assessed as effect on vimentin positive cell density and morphology at 10 uM by fluorescence microscopic method. The test is classed as functional, cell-based. The method in brief:
(§3)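 Midbrain cultures labelled for vimentin, a glial marker. Density and morphology of glial cells scored semi-quantitatively by fluorescence microscopy. Compounds tested at 10 and 50 µM, one at 100 µM; dbcAMP as reference.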

The nature of test [3]: (§4) Neuroprotective activity in Sprague-Dawley rat DA neuron death PD model assessed as survival of Th immunopositive cells at 10 uM after 10 days by immunofluorescence assay relative to control. The class given is functional. The settings on record: 240 h, read-out: Survival. A digest of the protocol: as §2
The subject of test [4] is Astrocyte. The test is described as follows: Neuroprotective activity in Sprague-Dawley rat astrocytes assessed as effect on vimentin positive cell density and morphology at 50 uM by fluorescence microscopic method. The test is classed as functional, cell-based. A digest of the protocol:
as §3

Test [5] is filed under the species Rattus norvegicus. The description is as §4. The test is classed as functional. A digest of the protocol: as §2
Test [6] has as its system Astrocyte. The test is described as follows: Neuroprotective activity in Sprague-Dawley rat astrocytes assessed as [methyl-3H]thymidine incorporation at 10 to 50 uM after 8 days by liquid scintillation counting assay relative to control. The test is classed as functional. A digest of the protocol: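 Glial proliferation in midbrain cultures measured as [methyl-3H]-thymidine incorporation at 8 DIV, with test compound 10-50 µM. DbcAMP 1 mM as positive control. Expressed as % of control.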
A general note: Incorporation of labelled thymidine or its analogues reports DNA synthesis.

Test [7] has as its system Astrocyte. In words: Neuroprotective activity in Sprague-Dawley rat astrocytes assessed as effect on vimentin positive cell density and morphology at 100 uM by fluorescence microscopic method. The class given is functional, cell-based. A digest of the protocol:
as §3

Test [8] is filed under the species Rattus norvegicus. The test is described as follows: Antioxidant activity in Sprague-Dawley rat DA neuron assessed as reduction in ferrous iron-mediated neuron death at 5 uM. The test is classed as functional. The method in brief:
(§5)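 Midbrain cultures with DA cell death driven by a Fenton-type reaction, ferrous iron reacting with molecular oxygen in the medium (chronic oxidative stress). Test compound 1-10 µM; desferrioxamine 10 µM as positive control. Readout is DA neuron (TH+) survival. P < 0.05 vs control cultures.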

The nature of test [9]: Neuroprotective activity in Sprague-Dawley rat DA neuron death PD model assessed as survival of Th immunopositive cells at 100 uM after 10 days by immunofluorescence assay relative to control. The test is classed as functional. The settings on record: 240 h, read-out: Survival. A digest of the protocol:
as §2

Test [10] is filed under the species Rattus norvegicus. The test is described as follows: Antioxidant activity in Sprague-Dawley rat DA neuron assessed as reduction in ferrous iron-mediated neuron death at 10 uM. The test is classed as functional. A digest of the protocol:
as §5

Test [11] is described as follows: as §1. The class given is functional. The settings on record: 240 h, read-out: Survival. A digest of the protocol:
as §2

Test [12] in a line: Neuroprotective activity in Sprague-Dawley rat DA neuron death PD model assessed as survival of Th immunopositive cells at 1 mM after 10 days by immunofluorescence assay relative to control. The class given is functional. Conditions: 240 h, read-out: Survival. A digest of the protocol:
as §2

The species named for test [13] is Rattus norvegicus. In words: Neuroprotective activity in Sprague-Dawley rat DA neuron death PD model assessed as increase in [2,5,6-3H]DA uptake at 1 mM after 10 days by liquid scintillation counting spectrometric analysis. The class given is functional. The method in brief: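 Midbrain cultures in which DA neurons die spontaneously and selectively. Treated with test compound (10-50 µM) or dbcAMP (1 mM, reference) up to 10 DIV. Tritium-labeled DA uptake quantified as a marker of DA cell function and differentiation. Uptake rate per TH+ neuron also derived. *P < 0.05 vs control.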

For test [14], the system named is Astrocyte. In words: Neuroprotective activity in Sprague-Dawley rat astrocytes assessed as effect on vimentin positive cell density and morphology at 1 mM by fluorescence microscopic method. The class given is functional, cell-based. The method in brief:
as §3

With `C#CCNc1ccc2nc(C)c(-c3ccccc3)nc2c1Br`, the outcome in test [1] was Active. Regarding `Nc1ccc2ncc(-c3ccc(F)cc3)nc2c1`, the outcome in [2] and in test [4] was inactive. In test [3], the viability at 10 µM was determined as 144%. Also, the result in test [1] was Active. For the compound `C#CCNc1ccc2nc(C)c(-c3ccccc3)nc2c1`, the outcome in test [1] was Active.

Consider `Nc1ccc2ncc(-c3cccc(O)c3)nc2c1`, for which the result in test [5] was inactive. In [1], the outcome was Active. As to `Cc1nc2cc(Br)c(N)c(Cl)c2nc1-c1ccccc1`, in test [1], the result was inactive. With `Cc1nc2ccc(N)cc2nc1-c1ccc(F)cc1`, the result in test [1] was Active. `Cc1nc2ccc(N)c(Br)c2nc1-c1ccccc1`: the result in test [5] was inactive. For the same compound, the outcome in test [1] was Active. With `C#CCNc1ccc2nc(C)c(-c3ccc(Cl)c(Cl)c3)nc2c1`, the result in [1] and in [6] was inactive. Turning to `Nc1ccc2ncc(-c3cccc4ccccc34)nc2c1`, the outcome in test [1] was Active. On the same count and under the same terms, under `COc1ccc(-c2nc3cc(N)ccc3nc2C)cc1OC` stands “inactive”; under `C#Cc1cnc2ccc(N)cc2n1`, “inactive”.

In the case of `COc1cc(-c2cnc3ccc(N)cc3n2)cc(OC)c1OC`, the result in test [5] was inactive. Further, in [1], the outcome was Active. With `Nc1ccc2ncc(-c3cccnc3)nc2c1`, the outcome in [1] was Active. On the same count and under the same terms, for `COc1ccc(-c2nc3cc(N)ccc3nc2-c2ccccc2)cc1` the value was “inactive”. On to `Cc1nc2ccc(N)cc2nc1-c1ccc(Cl)c(Cl)c1`, for which, in test [1], the outcome was Active.

As to `C#CCNc1ccc2nc(C)c(-c3cc(OC)c(OC)c(OC)c3)nc2c1`, in test [6], the result was inactive. For the compound `C#CCNc1ccc2ncc(-c3ccc(F)cc3)nc2c1`, in [2], the outcome was inactive. For the same compound, the outcome in test [1] and in [4] was Active. For `C#CCNc1ccc2nc(C)c(-c3ccc(Cl)cc3)nc2c1`, the outcome in test [1] and in test [6] was inactive. On to `C#CCNc1ccc2nc(C)c(-c3ccc(OC)cc3)nc2c1`, for which the result in [6] was inactive. Take `Nc1ccc2ncc(-c3cnc4ccccc4c3)nc2c1`: the result in test [1] was Active. The same measure, in the same setting: under `Cc1nc2ccc(N)cc2nc1-c1ccc(-c2ccccc2)cc1` stands “inactive”; under `C#CCNc1ccc2nc(C)c(-c3ccc(F)cc3)nc2c1`, “Active”.

For `C#CCNc1ccc2ncc(-c3ccccc3)nc2c1`, the result in [2] was inactive. The viability at 10 µM in test [3] stood at 212%. The result in test [1] and in test [4] was Active. Regarding `C#CCNc1ccc2nc(C)c(-c3ccc(C)cc3)nc2c1`, the outcome in test [1] and in test [6] was inactive. As for `Cc1nc2ccc(N)cc2nc1-c1ccc2ccccc2c1`, the result in test [1] was inactive. For the compound `C#CC(C)(C)Nc1ccc2nc(C)c(-c3ccccc3)nc2c1`, the outcome in test [1] and in [6] was inactive. As to `Cc1nc2ccc(N)cc2nc1-c1ccc(Cl)cc1`, in test [1], the result was inactive. Turning to `Cc1nc2ccc(N)c(Cl)c2nc1-c1ccccc1`, in [1], the result was Active. As to `Cc1ccc(-c2nc3cc(N)ccc3nc2C)cc1`, in [1], the outcome was inactive. As to `C#CCNc1ccc2nc(C)c(-c3ccc4ccccc4c3)nc2c1`, the outcome in test [1] and in test [6] was inactive.

On to `Cc1nc2ccc(N)cc2nc1-c1ccccc1`, for which, in test [2], the outcome was inactive. In addition, the result in [7] and in test [8] was Active. Moreover, in test [9], the viability at 100 µM was determined as 199%. On to `Nc1ccc2ncc(Cl)nc2c1`, for which, in [1], the outcome was Active.

Regarding `COc1ccc(-c2nc3cc(N)ccc3nc2C)cc1`, in test [1], the outcome was inactive.

For `CC(=O)N(O)CCCCCNC(=O)CCC(=O)N(O)CCCCCNC(=O)CCC(=O)N(O)CCCCCN`, in test [10], the outcome was Active. Turning to `Nc1ccc2ncc(-c3ccc4ccccc4c3)nc2c1`, in [1], the result was Active.

On to `COc1ccc(C#Cc2cnc3ccc(N)cc3n2)cc1`, for which the outcome in test [1] was inactive. With `Nc1ccc2nc(-c3ccccc3)cnc2c1`, the result in test [2] and in [4] was inactive. Moreover, in test [3], the viability at 10 µM was found to be 134%. The viability at 50 µM in test [11] was 187%. Regarding `Cc1nc2ccc(N)cc2nc1C`, the outcome in test [1] was inactive.

`CCCC(=O)Nc1ncnc2c1ncn2[C@@H]1O[C@@H]2COP(=O)(O)O[C@H]2[C@H]1OC(=O)CCC` [BUCLADESINE]: the viability at 1000 µM in test [12] was found to be 225%. The result in [13] and in [14] was Active.
